Data reported in ChEMBL document CHEMBL5620393, “New aryl and acylsulfonamides as state-dependent inhibitors of Nav1.3 voltage-gated sodium channel” (Eur J Med Chem, 2023).
Calls of active or inactive are those of the source. No cut-off for these calls is given here.

Assays:
[1] = target: T1, Sodium channel protein type 5 subunit alpha (Homo sapiens, UniProt Q14524); test: Inhibition of human Nav1.5 expressed in CHO cells under inactivated state by automated patch clamp electrophysiology analysis; assay type: cell-based
[2] = target: Sodium channel protein type 1 subunit alpha (Homo sapiens) (UniProt P35498); test: Inhibition of human Nav1.1 expressed in Xenopus laevis oocytes at closed state at 1 uM by two electrode voltage-clamp assay; assay type: cell-based; settings: Oocyte
Method in brief: (§1)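 TEVC on Nav channels expressed in Xenopus laevis oocytes. Each oocyte was injected with 50 nL cRNA at 1 ng/nL and recorded 1–4 days later at 18–22 °C. Bath (mM): NaCl 96, KCl 2, CaCl2 1.8, MgCl2 2, HEPES 5, pH 7.4. Electrodes held 3 M KCl at 0.8–1.5 MΩ. Compound tested at 1 μM. Mean ± SD, n ≥ 5.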

[3] = target: T2, Sodium channel protein type 9 subunit alpha (Homo sapiens, UniProt Q15858); test: Inhibition of human Nav1.7 expressed in CHO cells under resting state by automated patch clamp electrophysiology analysis; assay type: cell-based
Target sequence in this assay (Q15858 whole entry): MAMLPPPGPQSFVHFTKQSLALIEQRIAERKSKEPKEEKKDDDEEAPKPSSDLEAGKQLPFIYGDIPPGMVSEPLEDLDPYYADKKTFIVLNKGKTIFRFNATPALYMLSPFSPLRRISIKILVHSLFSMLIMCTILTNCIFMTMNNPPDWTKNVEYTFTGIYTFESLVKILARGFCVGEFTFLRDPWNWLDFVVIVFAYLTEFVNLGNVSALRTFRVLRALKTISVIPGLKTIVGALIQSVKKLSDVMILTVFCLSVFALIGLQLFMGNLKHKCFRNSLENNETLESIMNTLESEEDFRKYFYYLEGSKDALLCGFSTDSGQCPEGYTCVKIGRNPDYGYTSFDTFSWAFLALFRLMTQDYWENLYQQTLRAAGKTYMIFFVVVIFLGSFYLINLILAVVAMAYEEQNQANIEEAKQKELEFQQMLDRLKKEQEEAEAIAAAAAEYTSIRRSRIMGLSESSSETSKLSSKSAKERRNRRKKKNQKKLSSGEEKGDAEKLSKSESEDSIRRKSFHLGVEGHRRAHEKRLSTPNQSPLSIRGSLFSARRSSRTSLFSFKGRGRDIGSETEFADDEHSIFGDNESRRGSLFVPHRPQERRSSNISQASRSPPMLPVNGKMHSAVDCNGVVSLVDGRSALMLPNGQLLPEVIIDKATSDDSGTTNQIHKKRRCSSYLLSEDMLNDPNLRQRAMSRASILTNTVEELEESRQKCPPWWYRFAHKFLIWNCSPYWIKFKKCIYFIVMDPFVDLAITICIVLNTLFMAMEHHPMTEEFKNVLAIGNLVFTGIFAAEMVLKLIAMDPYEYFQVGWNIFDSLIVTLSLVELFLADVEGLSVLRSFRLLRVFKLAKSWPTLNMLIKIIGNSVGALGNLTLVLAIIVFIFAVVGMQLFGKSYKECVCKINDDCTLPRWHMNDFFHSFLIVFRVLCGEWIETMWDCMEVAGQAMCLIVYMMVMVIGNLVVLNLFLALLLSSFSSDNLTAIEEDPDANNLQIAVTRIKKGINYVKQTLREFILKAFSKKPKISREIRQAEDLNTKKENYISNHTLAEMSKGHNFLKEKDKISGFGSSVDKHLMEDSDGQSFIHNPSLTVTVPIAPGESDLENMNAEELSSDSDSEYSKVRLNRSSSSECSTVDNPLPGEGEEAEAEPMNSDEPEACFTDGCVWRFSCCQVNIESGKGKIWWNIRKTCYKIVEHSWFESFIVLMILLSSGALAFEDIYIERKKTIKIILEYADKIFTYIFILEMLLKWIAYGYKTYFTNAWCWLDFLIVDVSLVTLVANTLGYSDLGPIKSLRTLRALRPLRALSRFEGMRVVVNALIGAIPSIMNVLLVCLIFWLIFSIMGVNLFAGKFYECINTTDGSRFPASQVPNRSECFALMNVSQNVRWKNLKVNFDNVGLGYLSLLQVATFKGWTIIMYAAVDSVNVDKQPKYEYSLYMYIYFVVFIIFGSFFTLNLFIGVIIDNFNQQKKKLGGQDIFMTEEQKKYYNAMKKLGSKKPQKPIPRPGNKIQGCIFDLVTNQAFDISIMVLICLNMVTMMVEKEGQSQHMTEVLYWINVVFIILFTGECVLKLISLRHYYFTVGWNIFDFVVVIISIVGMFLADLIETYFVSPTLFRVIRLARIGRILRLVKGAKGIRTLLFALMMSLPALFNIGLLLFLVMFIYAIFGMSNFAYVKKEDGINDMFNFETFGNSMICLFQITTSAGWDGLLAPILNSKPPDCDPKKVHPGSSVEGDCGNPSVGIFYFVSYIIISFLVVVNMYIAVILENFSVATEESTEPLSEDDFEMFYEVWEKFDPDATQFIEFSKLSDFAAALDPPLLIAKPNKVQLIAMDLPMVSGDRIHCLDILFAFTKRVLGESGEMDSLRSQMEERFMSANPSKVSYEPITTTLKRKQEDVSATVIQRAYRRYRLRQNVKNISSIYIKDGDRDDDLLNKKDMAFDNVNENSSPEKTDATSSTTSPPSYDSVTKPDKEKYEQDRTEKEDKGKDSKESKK

[4] = target: T1, Sodium channel protein type 5 subunit alpha; test: Inhibition of human Nav1.5 expressed in CHO cells by automated patch clamp electrophysiology analysis
[5] = target: Sodium channel protein type 2 subunit alpha (Rattus norvegicus) (UniProt P04775); test: Inhibition of rat Nav1.2 expressed in Xenopus laevis oocytes at closed state at 1 uM by two electrode voltage-clamp assay; assay type: cell-based; settings: Oocyte; method in brief: as §1
[6] = target: Sodium channel protein type 8 subunit alpha (Mus musculus) (UniProt Q9WTU3); test: Inhibition of mouse Nav1.6 expressed in Xenopus laevis oocytes at closed state at 1 uM by two electrode voltage-clamp assay; assay type: cell-based; settings: Oocyte; method in brief: as §1
[7] = target: T1, Sodium channel protein type 5 subunit alpha; test: Inhibition of human Nav1.5 expressed in Xenopus laevis oocytes at closed state at 1 uM by two electrode voltage-clamp assay; assay type: cell-based; settings: oocyte; method in brief: as §1
[8] = target: T2, Sodium channel protein type 9 subunit alpha; test: Inhibition of human Nav1.7 expressed in CHO cells under inactivated state by automated patch clamp electrophysiology analysis; assay type: cell-based
Target sequence in this assay (Q15858 whole entry): as above

[9] = target: T3, Sodium channel protein type 3 subunit alpha (Homo sapiens, UniProt Q9NY46); test: Inhibition of human Nav1.3 expressed in CHO cells under inactivated state by automated patch clamp electrophysiology analysis; assay type: cell-based
[10] = target: Sodium channel protein type 10 subunit alpha (Homo sapiens) (UniProt Q9Y5Y9); test: Inhibition of human Nav1.8 expressed in Xenopus laevis oocytes at closed state at 1 uM by two electrode voltage-clamp assay; assay type: cell-based; settings: Oocyte; method in brief: as §1
[11] = target: T1, Sodium channel protein type 5 subunit alpha; test: Inhibition of human Nav1.5 expressed in CHO cells under tonic pulse 1 by automated patch clamp electrophysiology analysis; assay type: cell-based
[12] = target: Sodium channel protein type 3 subunit alpha (Rattus norvegicus) (UniProt P08104); test: Inhibition of rat Nav1.3 expressed in Xenopus laevis oocytes at 1 uM under inactivated state by two electrode voltage-clamp assay relative to control; assay type: cell-based; settings: Oocyte; method in brief: as §1
[13] = target: T3, Sodium channel protein type 3 subunit alpha; test: Inhibition of human Nav1.3 expressed in CHO cells under resting state by automated patch clamp electrophysiology analysis; assay type: cell-based
[14] = target: Sodium channel protein type 3 subunit alpha (Rattus norvegicus) (UniProt P08104); test: Inhibition of rat Nav1.3 expressed in Xenopus laevis oocytes at 1 uM under resting state by two electrode voltage-clamp assay relative to control; assay type: cell-based; settings: Oocyte; method in brief: as §1
[15] = target: T1, Sodium channel protein type 5 subunit alpha; test: Inhibition of human Nav1.5 expressed in CHO cells under resting state by automated patch clamp electrophysiology analysis; assay type: cell-based
[16] = target: Sodium channel protein type 4 subunit alpha (Rattus norvegicus) (UniProt P15390); test: Inhibition of rat Nav1.4 expressed in Xenopus laevis oocytes at closed state at 1 uM by two electrode voltage-clamp assay; assay type: cell-based; settings: Oocyte; method in brief: as §1
[17] = target: T2, Sodium channel protein type 9 subunit alpha; test: Inhibition of human Nav1.7 expressed in Xenopus laevis oocytes at closed state at 1 uM by two electrode voltage-clamp assay; assay type: cell-based; settings: Oocyte; method in brief: as §1
Target sequence in this assay (Q15858 whole entry, looked up): as the sequence (Q15858 whole entry) above

HepG2 = test: Cytotoxicity against human HepG2 cells

T1 sequence (Q14524 whole entry): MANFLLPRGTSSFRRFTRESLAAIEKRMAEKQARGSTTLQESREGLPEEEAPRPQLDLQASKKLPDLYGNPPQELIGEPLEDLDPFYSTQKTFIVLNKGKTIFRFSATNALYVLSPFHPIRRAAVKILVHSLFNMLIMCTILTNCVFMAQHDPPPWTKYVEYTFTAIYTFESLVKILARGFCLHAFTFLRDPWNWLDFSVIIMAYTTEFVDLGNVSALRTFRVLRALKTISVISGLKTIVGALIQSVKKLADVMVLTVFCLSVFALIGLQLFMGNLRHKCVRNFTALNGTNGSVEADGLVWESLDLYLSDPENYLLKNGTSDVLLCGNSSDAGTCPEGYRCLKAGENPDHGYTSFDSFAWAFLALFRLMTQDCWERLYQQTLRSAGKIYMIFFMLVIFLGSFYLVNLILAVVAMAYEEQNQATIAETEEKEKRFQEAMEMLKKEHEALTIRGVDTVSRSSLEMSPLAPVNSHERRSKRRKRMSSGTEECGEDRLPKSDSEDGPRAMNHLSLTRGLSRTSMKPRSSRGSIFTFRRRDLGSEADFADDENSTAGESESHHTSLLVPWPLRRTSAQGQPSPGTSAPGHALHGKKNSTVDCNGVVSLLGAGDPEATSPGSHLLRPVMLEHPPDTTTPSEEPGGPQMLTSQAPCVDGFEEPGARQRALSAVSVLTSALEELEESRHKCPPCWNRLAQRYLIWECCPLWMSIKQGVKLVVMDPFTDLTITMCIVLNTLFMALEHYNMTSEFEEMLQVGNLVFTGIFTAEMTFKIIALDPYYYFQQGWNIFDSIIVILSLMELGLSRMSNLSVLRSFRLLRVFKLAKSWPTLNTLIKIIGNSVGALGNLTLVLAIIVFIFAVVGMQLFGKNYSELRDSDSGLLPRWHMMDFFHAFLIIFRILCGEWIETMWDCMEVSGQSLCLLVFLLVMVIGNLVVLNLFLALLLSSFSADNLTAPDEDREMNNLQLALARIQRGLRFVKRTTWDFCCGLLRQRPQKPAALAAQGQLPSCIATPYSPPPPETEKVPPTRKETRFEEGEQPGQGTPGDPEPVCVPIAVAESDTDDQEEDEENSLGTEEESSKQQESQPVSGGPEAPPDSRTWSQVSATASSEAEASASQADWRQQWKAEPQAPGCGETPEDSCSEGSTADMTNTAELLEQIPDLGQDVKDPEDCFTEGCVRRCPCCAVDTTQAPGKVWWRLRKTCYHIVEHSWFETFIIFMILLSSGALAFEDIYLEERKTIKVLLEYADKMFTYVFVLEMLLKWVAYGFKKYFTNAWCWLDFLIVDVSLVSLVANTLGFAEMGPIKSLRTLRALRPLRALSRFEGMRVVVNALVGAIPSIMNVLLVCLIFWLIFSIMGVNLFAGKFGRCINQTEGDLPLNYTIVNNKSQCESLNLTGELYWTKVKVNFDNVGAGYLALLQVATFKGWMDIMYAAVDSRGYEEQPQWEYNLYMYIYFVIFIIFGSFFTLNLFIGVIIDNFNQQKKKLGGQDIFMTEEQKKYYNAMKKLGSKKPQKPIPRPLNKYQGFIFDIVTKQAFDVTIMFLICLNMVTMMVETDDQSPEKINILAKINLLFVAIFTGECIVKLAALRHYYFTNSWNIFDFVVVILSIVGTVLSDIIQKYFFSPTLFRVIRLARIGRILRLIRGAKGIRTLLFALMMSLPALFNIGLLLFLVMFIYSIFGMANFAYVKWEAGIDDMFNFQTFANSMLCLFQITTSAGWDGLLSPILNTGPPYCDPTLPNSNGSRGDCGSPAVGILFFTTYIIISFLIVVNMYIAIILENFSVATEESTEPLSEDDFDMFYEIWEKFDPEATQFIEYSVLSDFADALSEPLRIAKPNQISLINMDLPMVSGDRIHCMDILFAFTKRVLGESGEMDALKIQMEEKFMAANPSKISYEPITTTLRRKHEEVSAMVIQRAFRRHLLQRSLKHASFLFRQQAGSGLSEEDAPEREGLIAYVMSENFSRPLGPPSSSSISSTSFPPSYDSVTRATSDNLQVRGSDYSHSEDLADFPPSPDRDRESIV

Row | inhibition [2] | IC50 [3] [µM] | inhibition [5] | inhibition [6] | IC50 [8] [µM] | IC50 [9] [µM] | inhibition [10] | inhibition [12] [%] | IC50 [13] [µM] | inhibition [14] [%] | inhibition [16] | inhibition [17] | Structure (SMILES) | IC50 [1] [µM] | IC50 [4] [µM] | inhibition (INH) [7] | IC50 [11] [µM] | IC50 [15] [µM] | IC50 (HepG2) [µM]
1 | inactive | > 30 | inactive | inactive | 7.1 | 0.02 | inactive | 63 | 6.9 | < 9 | inactive | inactive | O=C(Nc1ccc(S(=O)(=O)Nc2nccs2)cc1)C1CC1c1ccc(F)c(F)c1 (racemic) | 3 | > 30 | Not Active | > 30 | > 30 | –
2 | – | – | – | – | – | – | – | – | – | – | – | – | COc1cc([C@@H]2c3cc4c(cc3[C@@H](O[C@@H]3O[C@@H]5CO[C@@H](C)O[C@H]5[C@H](O)[C@H]3O)[C@H]3COC(=O)[C@H]23)OCO4)cc(OC)c1O [ETOPOSIDE] | – | – | – | – | – | 30.2
